# Laboratory results taken from ChEMBL document CHEMBL3856258, “Phosphonate-based irreversible inhibitors of human γ-glutamyl transpeptidase (GGT). GGsTop is a non-toxic and highly selective inhibitor with critical electrostatic interaction with an active-site residue Lys562 for enhanced inhibitory activity” (Bioorg Med Chem, 2016).
# Legend:
# Escherichia coli K-12 = experiment: Irreversible inhibition of Escherichia coli K-12 SH642 GGT using gamma-Glu-AMC as substrate assessed as association rate constant by […] analysis
# How it was run: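 GGT was purified from the periplasmic fraction of recombinant E. coli K-12 SH642. Hydrolytic activity was followed with γ-Glu-AMC as substrate. Irreversible inactivation was expressed as kon, the second-order rate constant for the inhibitor–enzyme reaction.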
# [1] = Hydrolytic stability of the compound in D2O assessed as formation of monomethyl phosphonate and phenol at 23 degC up to 28 days by 31P NMR spectroscopy; assay type: physicochemical; conditions: 672 h
# Salmonella typhimurium [2] = experiment: Genotoxicity in Salmonella typhimurium TA1535 assessed as number of revertant colonies per plate at 61.7 ug/plate after 20 mins in absence of S9 fraction by Ames test (reference value: 15); assay type: toxicity, organism-based; conditions: salmonella enterica subsp. enterica serovar typhimurium
# Salmonella typhimurium [3] = experiment: Genotoxicity in Salmonella typhimurium TA1535 assessed as number of revertant colonies per plate at 556 ug/plate after 20 mins in absence of S9 fraction by Ames test (reference value: 15); assay type: toxicity, organism-based; conditions: salmonella enterica subsp. enterica serovar typhimurium
# Escherichia coli [4] = experiment: Genotoxicity in Escherichia coli WP2uvrA assessed as number of revertant colonies per plate at 1667 ug/plate after 20 mins in absence of S9 fraction by Ames test (reference value: 24); assay type: toxicity; conditions: s9, 20 min
# Escherichia coli [5] = experiment: Genotoxicity in Escherichia coli WP2uvrA assessed as number of revertant colonies per plate at 5000 ug/plate after 20 mins in absence of S9 fraction by Ames test (reference value: 24); assay type: toxicity; conditions: s9, 20 min
# Salmonella typhimurium [6] = experiment: Genotoxicity in Salmonella typhimurium TA98 assessed as number of revertant colonies per plate at 61.7 ug/plate after 20 mins in absence of S9 fraction by Ames test (reference value: 21); assay type: toxicity, organism-based; conditions: salmonella enterica subsp. enterica serovar typhimurium
# Salmonella typhimurium [7] = experiment: Genotoxicity in Salmonella typhimurium TA98 assessed as number of revertant colonies per plate at 1667 ug/plate after 20 mins in absence of S9 fraction by Ames test (reference value: 21); assay type: toxicity, organism-based; conditions: salmonella enterica subsp. enterica serovar typhimurium
# Salmonella typhimurium [8] = experiment: Genotoxicity in Salmonella typhimurium TA98 assessed as number of revertant colonies per plate at 5000 ug/plate after 20 mins in absence of S9 fraction by Ames test (reference value: 21); assay type: toxicity, organism-based; conditions: salmonella enterica subsp. enterica serovar typhimurium
# Salmonella typhimurium [9] = experiment: Genotoxicity in Salmonella typhimurium TA100 assessed as number of revertant colonies per plate at 1667 ug/plate after 20 mins in presence of S9 fraction by Ames test (reference value: 142); assay type: toxicity, organism-based; conditions: salmonella enterica subsp. enterica serovar typhimurium
# Salmonella typhimurium [10] = experiment: Genotoxicity in Salmonella typhimurium TA100 assessed as number of revertant colonies per plate at 5000 ug/plate after 20 mins in presence of S9 fraction by Ames test (reference value: 142); assay type: toxicity, organism-based; conditions: salmonella enterica subsp. enterica serovar typhimurium
# Salmonella typhimurium [11] = experiment: Genotoxicity in Salmonella typhimurium TA1535 assessed as number of revertant colonies per plate at 61.7 ug/plate after 20 mins in presence of S9 fraction by Ames test (reference value: 13); assay type: toxicity, organism-based; conditions: salmonella enterica subsp. enterica serovar typhimurium
# Salmonella typhimurium [12] = experiment: Genotoxicity in Salmonella typhimurium TA1535 assessed as number of revertant colonies per plate at 185 ug/plate after 20 mins in presence of S9 fraction by Ames test (reference value: 13); assay type: toxicity, organism-based; conditions: salmonella enterica subsp. enterica serovar typhimurium
# Salmonella typhimurium [13] = experiment: Genotoxicity in Salmonella typhimurium TA1535 assessed as number of revertant colonies per plate at 1667 ug/plate after 20 mins in presence of S9 fraction by Ames test (reference value: 13); assay type: toxicity, organism-based; conditions: salmonella enterica subsp. enterica serovar typhimurium
# Salmonella typhimurium [14] = experiment: Genotoxicity in Salmonella typhimurium TA1535 assessed as number of revertant colonies per plate at 5000 ug/plate after 20 mins in presence of S9 fraction by Ames test (reference value: 13); assay type: toxicity, organism-based; conditions: salmonella enterica subsp. enterica serovar typhimurium
# Escherichia coli [15] = experiment: Genotoxicity in Escherichia coli WP2uvrA assessed as number of revertant colonies per plate at 20.6 ug/plate after 20 mins in presence of S9 fraction by Ames test (reference value: 26); assay type: toxicity; conditions: s9, 20 min
# Escherichia coli [16] = experiment: Genotoxicity in Escherichia coli WP2uvrA assessed as number of revertant colonies per plate at 556 ug/plate after 20 mins in presence of S9 fraction by Ames test (reference value: 26); assay type: toxicity; conditions: s9, 20 min
# Salmonella typhimurium [17] = experiment: Genotoxicity in Salmonella typhimurium TA98 assessed as number of revertant colonies per plate at 20.6 ug/plate after 20 mins in presence of S9 fraction by Ames test (reference value: 26); assay type: toxicity, organism-based; conditions: salmonella enterica subsp. enterica serovar typhimurium
# Salmonella typhimurium [18] = experiment: Genotoxicity in Salmonella typhimurium TA98 assessed as number of revertant colonies per plate at 1667 ug/plate after 20 mins in presence of S9 fraction by Ames test (reference value: 26); assay type: toxicity, organism-based; conditions: salmonella enterica subsp. enterica serovar typhimurium
# Salmonella typhimurium [19] = experiment: Genotoxicity in Salmonella typhimurium TA1537 assessed as number of revertant colonies per plate at 61.7 ug/plate after 20 mins in presence of S9 fraction by Ames test (reference value: 15); assay type: toxicity, organism-based; conditions: salmonella enterica subsp. enterica serovar typhimurium
# [20] = Cytotoxicity against CHL cells assessed as growth rate at 5.41 ug/ml preincubated for 6 hrs followed by 18 hrs incubation in fresh medium in absence of S9 fraction by MTT assay relative to control; assay type: toxicity, cell-based, Cricetulus griseus; conditions: chinese hamster, read-out: Activity
# [21] = Cytotoxicity against CHL cells assessed as growth rate at 211 ug/ml preincubated for 6 hrs followed by 18 hrs incubation in fresh medium in absence of S9 fraction by MTT assay relative to control; assay type: toxicity, cell-based, Cricetulus griseus; conditions: chinese hamster, read-out: Activity
# [22] = Cytotoxicity against CHL cells assessed as growth rate at 1320 ug/ml preincubated for 6 hrs followed by 18 hrs incubation in fresh medium in absence of S9 fraction by MTT assay relative to control; assay type: toxicity, cell-based, Cricetulus griseus; conditions: chinese hamster, read-out: Activity
# [23] = Cytotoxicity against CHL cells assessed as growth rate at 3300 ug/ml preincubated for 6 hrs followed by 18 hrs incubation in fresh medium in absence of S9 fraction by MTT assay relative to control; assay type: toxicity, cell-based, Cricetulus griseus; conditions: chinese hamster, read-out: Activity
# [24] = Cytotoxicity against CHL cells assessed as growth rate at 1320 ug/ml preincubated for 6 hrs followed by 18 hrs incubation in fresh medium in presence of S9 fraction by MTT assay relative to control; assay type: toxicity, cell-based, Cricetulus griseus; conditions: chinese hamster, read-out: Activity
# [25] = Cytotoxicity against CHL cells assessed as growth rate at 5.41 ug/ml after 24 hrs in absence of S9 fraction by MTT assay relative to control; assay type: toxicity, cell-based, Cricetulus griseus; conditions: chinese hamster, read-out: Activity
# [26] = Cytotoxicity against CHL cells assessed as growth rate at 13.5 ug/ml after 24 hrs in absence of S9 fraction by MTT assay relative to control; assay type: toxicity, cell-based, Cricetulus griseus; conditions: chinese hamster, read-out: Activity
# [27] = Cytotoxicity against CHL cells assessed as growth rate at 3300 ug/ml after 24 hrs in absence of S9 fraction by MTT assay relative to control; assay type: toxicity, cell-based, Cricetulus griseus; conditions: chinese hamster, read-out: Activity
# [28] = Cytotoxicity against CHL cells assessed as structural aberrations at 1650 ug/ml preincubated for 6 hrs followed by 18 hrs incubation in fresh medium in absence of S9 fraction by Giemsa-staining-based microscopic analysis; assay type: toxicity, cell-based, Cricetulus griseus; conditions: chinese hamster
# [29] = Cytotoxicity against CHL cells assessed as structural aberrations at 3300 ug/ml preincubated for 6 hrs followed by 18 hrs incubation in fresh medium in presence of S9 fraction by Giemsa-staining-based microscopic analysis; assay type: toxicity, cell-based, Cricetulus griseus; conditions: chinese hamster
# [30] = Cytotoxicity against CHL cells assessed as chromatid gap at 3300 ug/ml after 24 hrs by Giemsa-staining-based microscopic analysis; assay type: toxicity, cell-based, Cricetulus griseus; conditions: chinese hamster
# [31] = Cytotoxicity against CHL cells assessed as number of cells with numerical aberrations at 3300 ug/ml preincubated for 6 hrs followed by 18 hrs incubation in fresh medium in presence of S9 fraction by Giemsa staining-based microscopic analysis relative to control; assay type: toxicity, cell-based, Cricetulus griseus; conditions: chinese hamster
compound,measurement,setting,value
COP(=O)(CCC(N)C(=O)O)Oc1cccc(CC(=O)O)c1 (configuration not stated),K,Escherichia coli K-12,150 M⁻¹ s⁻¹
same,Stability,[1],Stable
same,Activity,Salmonella typhimurium [2],8
same,Activity,Salmonella typhimurium [3],8
same,Activity,Escherichia coli [4],29
same,Activity,Escherichia coli [5],29
same,Activity,Salmonella typhimurium [6],23
same,Activity,Salmonella typhimurium [7],23
same,Activity,Salmonella typhimurium [8],24
same,Activity,Salmonella typhimurium [9],131
same,Activity,Salmonella typhimurium [10],125
same,Activity,Salmonella typhimurium [11],9
same,Activity,Salmonella typhimurium [12],13
same,Activity,Salmonella typhimurium [13],8
same,Activity,Salmonella typhimurium [14],11
same,Activity,Escherichia coli [15],30
same,Activity,Escherichia coli [16],27
same,Activity,Salmonella typhimurium [17],29
same,Activity,Salmonella typhimurium [18],29
same,Activity,Salmonella typhimurium [19],17
same,"viability at 18 h, 5.41 ug/ml",[20],103%
same,"viability at 18 h, 211 ug/ml",[21],101%
same,"viability at 18 h, 1320 ug/ml",[22],95.7%
same,"viability at 18 h, 3300 ug/ml",[23],97.1%
same,"viability at 18 h, 1320 ug/ml",[24],95.7%
same,"viability at 24 h, 5.41 ug/ml",[25],105%
same,"viability at 24 h, 13.5 ug/ml",[26],103%
same,"viability at 24 h, 3300 ug/ml",[27],79.5%
same,Activity,[28],0%
same,Activity,[29],1%
same,Activity,[30],0%
same,Activity,[31],1%
